# Measurements as given in ChEMBL document CHEMBL5724801, “EUbOPEN Chemogenomics Library - Multiplex” (2024).
# Where “and” joins values, the source holds several entries; their conditions need not be identical. Identical values can stand only once.
# Test system: U2OS
# Assay: Multiplex assay against U2OS
# Format: toxicity, cell-based
# Settings: human
# Outline: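 Values for tubulin, mitochondrial-mass and membrane-permeability phenotypes are per cents of cells with healthy nuclei. These cells were identified by CellPathfinder machine-learning gating of live cells that had been stained at seeding with Hoechst33342, BioTracker Green Microtubule Cytoskeleton Dye, MitoTracker Red and Annexin V Alexa Fluor 680 and imaged on a CQ1 microscope at 37°C and 5% CO2 after compound addition. The gating first set Hoechst high-intensity objects apart from normal cells, then split normal cells into healthy, pyknosed or fragmented nuclei, and pyknosed cells into mitotic or apoptotic.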
# [1] = 12 h, 1 µM, compound concentration 1 uM
# [2] = 12 h, 10 µM, compound concentration 10 uM
# [3] = 24 h, 1 µM, compound concentration 1 uM
# [4] = 24 h, 10 µM, compound concentration 10 uM
# [5] = 48 h, 1 µM, compound concentration 1 uM
# [6] = 48 h, 10 µM, compound concentration 10 uM
smiles,measurement,setting,value
O=C1N=C(NCc2cccs2)S/C1=C\c1ccc2ncccc2c1,Population Apoptotic (%),[1],36.36% and 33.33%
same,Population Fragmented Nuclei (%),[1],2.87% and 8.81%
same,Population Healthy Nuclei (%),[1],87.42% and 78.76%
same,Population Hoechst High Intensity Objects (%),[1],0%
same,Population Membrane Permeable-Phenotype (%),[1],0.51% and 3.95%
same,Population Mitotic Cells (%),[1],63.64% and 66.67%
same,Population Normal (%),[1],100%
same,Population Pyknosed Nuclei (%),[1],9.71% and 12.44%
same,Population Tubulin-Different-Phenotype (%),[1],1.01% and 1.97%
same,Total Cell Count,[1],453 and 193
same,Population Apoptotic (%),[2],55% and 44%
same,Population Fragmented Nuclei (%),[2],1.99% and 5.59%
same,Population Healthy Nuclei (%),[2],91.39% and 78.88%
same,Population Hoechst High Intensity Objects (%),[2],0%
same,Population Membrane Permeable-Phenotype (%),[2],16.67% and 19.69%
same,Population Mitotic Cells (%),[2],45% and 56%
same,Population Normal (%),[2],100%
same,Population Pyknosed Nuclei (%),[2],6.62% and 15.53%
same,Population Tubulin-Different-Phenotype (%),[2],18.48% and 14.96%
same,Total Cell Count,[2],302 and 161
same,Population Apoptotic (%),[3],37.5% and 40.54%
same,Population Fragmented Nuclei (%),[3],1.66% and 6.39%
same,Population Healthy Nuclei (%),[3],87.71% and 79.7%
same,Population Hoechst High Intensity Objects (%),[3],0%
same,Population Membrane Permeable-Phenotype (%),[3],0.95% and 5.19%
same,Population Mitochondria Different-Phenotype (%),[3],0.19% and 9.91%
same,Population Mitotic Cells (%),[3],62.5% and 59.46%
same,Population Normal (%),[3],100%
same,Population Pyknosed Nuclei (%),[3],10.63% and 13.91%
same,Population Tubulin-Different-Phenotype (%),[3],0.38% and 1.42%
same,Total Cell Count,[3],602 and 266
same,Population Apoptotic (%),[4],68.42%
same,Population Fragmented Nuclei (%),[4],4.38% and 8.12%
same,Population Healthy Nuclei (%),[4],76.43% and 68.12%
same,Population Hoechst High Intensity Objects (%),[4],0%
same,Population Membrane Permeable-Phenotype (%),[4],10.57% and 12.84%
same,Population Mitotic Cells (%),[4],31.58%
same,Population Normal (%),[4],100%
same,Population Pyknosed Nuclei (%),[4],19.19% and 23.75%
same,Population Tubulin-Different-Phenotype (%),[4],13.66% and 9.17%
same,Total Cell Count,[4],297 and 160
same,Population Apoptotic (%),[5],47.06% and 45.1%
same,Population Fragmented Nuclei (%),[5],4.77% and 4%
same,Population Healthy Nuclei (%),[5],86.23% and 84%
same,Population Hoechst High Intensity Objects (%),[5],0.09% and 0%
same,Population Membrane Permeable-Phenotype (%),[5],0.92% and 1.96%
same,Population Mitochondria Different-Phenotype (%),[5],0.1% and 4.48%
same,Population Mitotic Cells (%),[5],52.94% and 54.9%
same,Population Normal (%),[5],99.91% and 100%
same,Population Pyknosed Nuclei (%),[5],9% and 12%
same,Population Tubulin-Different-Phenotype (%),[5],0.82% and 0.28%
same,Total Cell Count,[5],1134 and 425
same,Population Apoptotic (%),[6],81.63% and 92.42%
same,Population Fragmented Nuclei (%),[6],10.65% and 9.25%
same,Population Healthy Nuclei (%),[6],57.74% and 52.6%
same,Population Hoechst High Intensity Objects (%),[6],0%
same,Population Membrane Permeable-Phenotype (%),[6],3.91% and 5.49%
same,Population Mitotic Cells (%),[6],18.37% and 7.58%
same,Population Normal (%),[6],100%
same,Population Pyknosed Nuclei (%),[6],31.61% and 38.15%
same,Total Cell Count,[6],310 and 173
CCN1CCN(Cc2ccc(Nc3ncc(F)c(-c4cc(F)c5nc(C)n(C(C)C)c5c4)n3)nc2)CC1.CS(=O)(=O)O,Population Apoptotic (%),[1],40% and 33.33%
same,Population Fragmented Nuclei (%),[1],3.09% and 3.21%
same,Population Healthy Nuclei (%),[1],86.11% and 81.41%
same,Population Hoechst High Intensity Objects (%),[1],0% and 0.64%
same,Population Membrane Permeable-Phenotype (%),[1],3.23% and 10.24%
same,Population Mitotic Cells (%),[1],60% and 66.67%
same,Population Normal (%),[1],100% and 99.36%
same,Population Pyknosed Nuclei (%),[1],10.8% and 15.38%
same,Population Tubulin-Different-Phenotype (%),[1],6.09% and 6.3%
same,Total Cell Count,[1],324 and 157
same,Population Apoptotic (%),[2],43.96% and 38.67%
same,Population Fragmented Nuclei (%),[2],4.12% and 4.26%
same,Population Healthy Nuclei (%),[2],70.88% and 42.55%
same,Population Hoechst High Intensity Objects (%),[2],0%
same,Population Membrane Permeable-Phenotype (%),[2],56.98% and 48.33%
same,Population Mitotic Cells (%),[2],56.04% and 61.33%
same,Population Normal (%),[2],100%
same,Population Pyknosed Nuclei (%),[2],25% and 53.19%
same,Population Tubulin-Different-Phenotype (%),[2],92.64% and 93.33%
same,Total Cell Count,[2],364 and 141
same,Population Apoptotic (%),[3],36.67% and 46.88%
same,Population Fragmented Nuclei (%),[3],2.68% and 4.65%
same,Population Healthy Nuclei (%),[3],82.68% and 76.74%
same,Population Hoechst High Intensity Objects (%),[3],0%
same,Population Membrane Permeable-Phenotype (%),[3],3.54% and 6.06%
same,Population Mitotic Cells (%),[3],63.33% and 53.12%
same,Population Normal (%),[3],100%
same,Population Pyknosed Nuclei (%),[3],14.63% and 18.6%
same,Population Tubulin-Different-Phenotype (%),[3],7.67% and 9.85%
same,Total Cell Count,[3],410 and 172
same,Population Apoptotic (%),[4],48.89% and 41.41%
same,Population Fragmented Nuclei (%),[4],5.44% and 6.04%
same,Population Healthy Nuclei (%),[4],59.59% and 27.52%
same,Population Hoechst High Intensity Objects (%),[4],0%
same,Population Membrane Permeable-Phenotype (%),[4],31.3% and 21.95%
same,Population Mitotic Cells (%),[4],51.11% and 58.59%
same,Population Normal (%),[4],100%
same,Population Pyknosed Nuclei (%),[4],34.97% and 66.44%
same,Population Tubulin-Different-Phenotype (%),[4],66.09% and 65.85%
same,Total Cell Count,[4],386 and 149
same,Population Apoptotic (%),[5],47.62% and 37.14%
same,Population Fragmented Nuclei (%),[5],4.31% and 6.15%
same,Population Healthy Nuclei (%),[5],83.37% and 75.9%
same,Population Hoechst High Intensity Objects (%),[5],0%
same,Population Membrane Permeable-Phenotype (%),[5],2.58% and 6.08%
same,Population Mitotic Cells (%),[5],52.38% and 62.86%
same,Population Normal (%),[5],100%
same,Population Pyknosed Nuclei (%),[5],12.33% and 17.95%
same,Population Tubulin-Different-Phenotype (%),[5],8.92% and 12.84%
same,Total Cell Count,[5],511 and 195
same,Population Apoptotic (%),[6],65% and 80.18%
same,Population Fragmented Nuclei (%),[6],3.14% and 4.64%
same,Population Healthy Nuclei (%),[6],34% and 21.85%
same,Population Hoechst High Intensity Objects (%),[6],0% and 0.66%
same,Population Membrane Permeable-Phenotype (%),[6],9.09%
same,Population Mitotic Cells (%),[6],35% and 19.82%
same,Population Normal (%),[6],100% and 99.34%
same,Population Pyknosed Nuclei (%),[6],62.86% and 73.51%
same,Population Tubulin-Different-Phenotype (%),[6],68.91% and 27.27%
same,Total Cell Count,[6],350 and 152
